Laboratory results as given in ChEMBL document CHEMBL5321263, “Metabolomics-Guided Discovery, Isolation, Structure Elucidation, and Bioactivity of Myropeptins C-E from Myrothecium inundatum” (J Nat Prod, 2023).
≈ marks a conversion by molar mass, not a printed value. Calls of active or inactive are those of the source. No cut-off for these calls is given here. Where a SMILES comes first, the peptide text is derived from it. [ ]: non-standard residue; d: D form. The star is where a group is joined. Lauroyl = CCCCCCCCCCCC(=O)*; Decanoyl = CCCCCCCCCC(=O)*; Aib = CC(C)(N)C(=O)O; βAla = NCCC(=O)O

Key:
HCT-116 = assay: Antiproliferative activity against human HCT-116 cells measured after 24 hrs by MTT assay; type: functional, cell-based; conditions: HCT-116, 24 h
Method in brief: (§1)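 MTT read-out after 24 h; HCT-116 (7000 cells/well) or MDA-MB-231 (8000 cells/well) in DMEM with 10% FBS, 37 °C, 5% CO2, plated overnight before dosing; MTT 0.5 mg/ml final, 2 h at 37 °C; formazan dissolved in DMSO, A550; vehicle (0.5% DMSO) set as 100% growth; biological triplicates, two technical replicates.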

MDA-MB-231 = assay: Antiproliferative activity against human MDA-MB-231 cells measured after 24 hrs by MTT assay; type: functional, cell-based; conditions: MDA-MB-231, 24 h; method in brief: as §1
[1] = Hemolytic activity in sheep erythrocytes assessed as hemolysis incubated for 1 hr by microplate reader based analysis; type: toxicity, cell-based, Ovis aries, Erythrocyte
Method in brief: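 Defibrinated sheep blood washed 3× in PBS, diluted 1:500 (~8×10^7 cells/mL); 190 μL suspension plus 10 μL 20-fold compound stock in PBS + 0.5% DMSO, 1 h at 37 °C; centrifuged, supernatant OD450; 0.1% Triton X-100 positive control; three independent experiments.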

[2] = Toxicity in zebra fish AB embryo assessed as mortality at 10 uM incubated for 48 hrs relative to control; set-up: species or system Danio rerio; conditions: zebrafish, read-out: Activity
[3] = Toxicity in zebra fish AB embryo assessed as mortality incubated for 48 hrs; set-up: species or system Danio rerio; conditions: zebrafish
[4] = Toxicity in human SK-MEL-5 cells assessed as calcium influx-mediated cell rupture at 16 uM measured upto 120 secs by fluorescence based analysis; conditions: sk-mel-5, 2 min, time < 120 sec
Staphylococcus aureus [5] = assay: Antimicrobial activity against Staphylococcus aureus ATCC 25923 measured after 16 hrs by CLSI protocol based method; type: functional
Staphylococcus aureus [6] = assay: Antimicrobial activity against methicillin resistant Staphylococcus aureus ATCC BAA41 measured after 16 hrs by CLSI protocol based method; type: functional
Staphylococcus aureus [7] = assay: Antimicrobial activity against multidrug resistant Staphylococcus aureus ATCC BAA-44 measured after 16 hrs by CLSI protocol based method; type: functional
[Candida] auris = Antimicrobial activity against Candida auris CDCB11903 measured after 16 hrs by CLSI protocol based method; type: functional; conditions: Candidozyma auris
OVCAR-8 = assay: Antiproliferative activity against human OVCAR-8 cells measured after 24 hrs by MTT assay; type: functional; conditions: read-out: LC50 (the source's name)
SK-MEL-5 [8] = assay: Induction of mitochondrial membrane potential in human SK-MEL-5 cells assessed as reduction in accumulation of dye at 1 uM measured after 30 mins by […] staining based confocal microscopy analysis; type: functional, cell-based
Method in brief: (§2)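 SK-Mel-5 on poly-L-lysine-coated coverslips, 24 h; 30 min at 37 °C with 2 μM MitoOrange, 0.1% Hoechst 33342 and 1 μM compound, 0.1% DMSO or 50 μM FCCP; washed in warm PBS with CaCl2/MgCl2; confocal imaging, 20x objective, transmitted light plus MitoOrange CMTMRos and Hoechst channels.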

SK-MEL-5 [9] = assay: Induction of apoptosis in human SK-MEL-5 cells assessed as membrane blebbing at 1 uM measured after 30 mins by confocal microscopy based analysis; type: functional, cell-based; method in brief: as §2
SK-MEL-5 [10] = assay: Induction of apoptosis in human SK-MEL-5 cells assessed as early apoptosis at 1 to 4 uM measured after 3 hrs by Annexin V-FITC/propidium iodide staining based flow cytometric analysis; type: functional, cell-based; conditions: dose 1-4 µM
Method in brief: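 SK-Mel-5 (1 × 10^6 cells per T25) grown 24 h, then treated 3 h in medium at 1 or 4 μM; 0.5% DMSO vehicle, 5 μM camptothecin control; trypsinised, washed, stained with FITC-annexin V and propidium iodide 15 min at RT in the dark, analysed by flow cytometry within 1 h.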

SK-MEL-5 [11] = assay: Induction of calcium influx in human SK-MEL-5 cells assessed as increase in fluorescence at 1 to 4 uM measured upto 120 secs by fluorescence based assay; type: functional, cell-based; conditions: dose 1-4 µM, time <= 120.0 sec
[12] = Toxicity in zebra fish AB embryo assessed as mortality at 50 uM incubated for 48 hrs relative to control; set-up: species or system Danio rerio; conditions: zebrafish, read-out: Activity

| Structure (SMILES) | IC50 (HCT-116) [µM] | IC50 (MDA-MB-231) [µM] | IC50 at 1 h [1] [µM] | MIC (Staphylococcus aureus [5]) [µg/mL] | MIC (Staphylococcus aureus [6]) [µg/mL] | MIC (Staphylococcus aureus [7]) [µg/mL] | MIC ([Candida] auris) [µg/mL] | other results |
| --- | --- | --- | --- | --- | --- | --- | --- | --- |
| CCCCCCCCCCCC(=O)NC(C)(C)C(=O)N1CCC[C@H]1C(=O)NC(C)(C)C(=O)NC(C)(C)C(=O)N1CCC[C@H]1C(=O)NC(C)(C)C(=O)NC(C)(C)C(=O)N1CCC[C@H]1C(=O)N[C@@H](C)C(=O)NC(C)(C)C(=O)NCCC(=O)N[C@@H](C)C(=O)NC(C)(C)C(=O)NC(C)(C)C(=O)NCCC(=O)NC(C)(C)C(=O)NC(C)(C)C(=O)NC(C)(C)C(=O)N[C@@H](C)C(=O)NCCC(=O)O [listing 1 of 2 here] | 1.2 | 1.5 | 1.5 |  |  |  |  | mortality at 48 h, 10 µM [2]: 100%; EC50 at 48 h [3]: 5 µM; Activity [4]: Toxic |
| CCCCCCCCCCCC(=O)NC(C)(C)C(=O)N1CCC[C@H]1C(=O)NC(C)(C)C(=O)NC(C)(C)C(=O)N1CCC[C@H]1C(=O)NC(C)(C)C(=O)NC(C)(C)C(=O)N1CCC[C@H]1C(=O)N[C@@H](C)C(=O)NC(C)(C)C(=O)NCCC(=O)N[C@@H](C)C(=O)NC(C)(C)C(=O)NC(C)(C)C(=O)NCCC(=O)NC(C)(C)C(=O)NC(C)(C)C(=O)NC(C)(C)C(=O)N[C@@H](C)C(=O)NCCC(=O)O [listing 2 of 2 here] |  |  |  | 4 (≈ 2.16 µM) | 4 (≈ 2.16 µM) | 4 (≈ 2.16 µM) | 4 (≈ 2.16 µM) | CC50 (OVCAR-8): > 16 µM |
| COc1cccc2c1[C@H](OC)[C@]13O[C@@]1(C2=O)[C@H](O)[C@H](C)[C@@](O)(C(=O)[C@@H]1O[C@H]1C)[C@@H]3O | 1.3 | 0.6 |  |  |  |  |  |  |
| CCCCCCCCCCCC(=O)NC(C)(C)C(=O)N1CCC[C@@H]1C(=O)NC(C)(C)C(=O)NC(C)(C)C(=O)N1CCC[C@@H]1C(=O)NC(C)(C)C(=O)NC(C)(C)C(=O)N1CCC[C@H]1C(=O)N[C@@H](C)C(=O)NC(C)(C)C(=O)NCCC(=O)N[C@@H](C)C(=O)NC(C)(C)C(=O)NC(C)(C)C(=O)NCCC(=O)NC(C)(C)C(=O)NC(C)(C)C(=O)NC(C)(C)C(=O)N[C@@H](C)C(=O)NCCC(=O)O |  |  |  |  |  |  |  | Activity (SK-MEL-5 [8]): Active; Activity (SK-MEL-5 [9]): inactive; Activity (SK-MEL-5 [10]): Active |
| C[C@H](CCC(=O)O)C[C@H](C)C[C@H](C)C(=O)/C=C(\O)[C@H](C)C[C@H](C)C/C=C/[C@@H](C)[C@@H](O)[C@@H](C)[C@@H](O)C[C@@H]1CC[C@@](C)([C@H]2CC[C@@](C)([C@@H](C)O)O2)O1 |  |  |  |  |  |  |  | Activity (SK-MEL-5 [11]): Active |
| CCCCCCCCCC(=O)NC(C)(C)C(=O)N1CCC[C@H]1C(=O)NC(C)(C)C(=O)NC(C)(C)C(=O)N1CCC[C@H]1C(=O)NC(C)(C)C(=O)NC(C)(C)C(=O)N1CCC[C@H]1C(=O)N[C@@H](C)C(=O)NC(C)(C)C(=O)NCCC(=O)N[C@@H](C)C(=O)NC(C)(C)C(=O)NC(C)(C)C(=O)NCCC(=O)NC(C)(C)C(=O)NC(C)(C)C(=O)NC(C)(C)C(=O)N[C@@H](C)C(=O)NCCC(=O)O (Decanoyl-[Aib]P[Aib][Aib]P[Aib][Aib]PA[Aib][βAla]A[Aib][Aib][βAla][Aib][Aib][Aib]A[βAla]-OH) [listing 1 of 2 here] | 5.2 | 9.2 | 7 |  |  |  |  | mortality at 48 h, 50 µM [12]: 100%; EC50 at 48 h [3]: 30 µM |
| CCCCCCCCCC(=O)NC(C)(C)C(=O)N1CCC[C@H]1C(=O)NC(C)(C)C(=O)NC(C)(C)C(=O)N1CCC[C@H]1C(=O)NC(C)(C)C(=O)NC(C)(C)C(=O)N1CCC[C@H]1C(=O)N[C@@H](C)C(=O)NC(C)(C)C(=O)NCCC(=O)N[C@@H](C)C(=O)NC(C)(C)C(=O)NC(C)(C)C(=O)NCCC(=O)NC(C)(C)C(=O)NC(C)(C)C(=O)NC(C)(C)C(=O)N[C@@H](C)C(=O)NCCC(=O)O (Decanoyl-[Aib]P[Aib][Aib]P[Aib][Aib]PA[Aib][βAla]A[Aib][Aib][βAla][Aib][Aib][Aib]A[βAla]-OH) [listing 2 of 2 here] |  |  |  | 16 (≈ 8.76 µM) | 16 (≈ 8.76 µM) | 16 (≈ 8.76 µM) | 16 (≈ 8.76 µM) |  |
| CCCCCCCCCC(=O)NC(C)(C)C(=O)N1CCC[C@H]1C(=O)NC(C)(C)C(=O)NC(C)(C)C(=O)N1CCC[C@H]1C(=O)NC(C)(C)C(=O)NC(C)(C)C(=O)N1CCC[C@H]1C(=O)NC(C)(C)C(=O)NC(C)(C)C(=O)NCCC(=O)N[C@@H](C)C(=O)NC(C)(C)C(=O)NC(C)(C)C(=O)NCCC(=O)NC(C)(C)C(=O)NC(C)(C)C(=O)NC(C)(C)C(=O)N[C@@H](C)C(=O)NCCC(=O)O (Decanoyl-[Aib]P[Aib][Aib]P[Aib][Aib]P[Aib][Aib][βAla]A[Aib][Aib][βAla][Aib][Aib][Aib]A[βAla]-OH) [listing 1 of 2 here] | 6.1 | 8.2 | 10 |  |  |  |  |  |
| CCCCCCCCCC(=O)NC(C)(C)C(=O)N1CCC[C@H]1C(=O)NC(C)(C)C(=O)NC(C)(C)C(=O)N1CCC[C@H]1C(=O)NC(C)(C)C(=O)NC(C)(C)C(=O)N1CCC[C@H]1C(=O)NC(C)(C)C(=O)NC(C)(C)C(=O)NCCC(=O)N[C@@H](C)C(=O)NC(C)(C)C(=O)NC(C)(C)C(=O)NCCC(=O)NC(C)(C)C(=O)NC(C)(C)C(=O)NC(C)(C)C(=O)N[C@@H](C)C(=O)NCCC(=O)O (Decanoyl-[Aib]P[Aib][Aib]P[Aib][Aib]P[Aib][Aib][βAla]A[Aib][Aib][βAla][Aib][Aib][Aib]A[βAla]-OH) [listing 2 of 2 here] |  |  |  | 16 (≈ 8.69 µM) | 16 (≈ 8.69 µM) | 16 (≈ 8.69 µM) | 16 (≈ 8.69 µM) |  |
| CCCCCCCCCCCC(=O)NC(C)(C)C(=O)N1CCC[C@H]1C(=O)NC(C)(C)C(=O)NC(C)(C)C(=O)N1CCC[C@H]1C(=O)NC(C)(C)C(=O)NC(C)(C)C(=O)N1CCC[C@H]1C(=O)NC(C)(C)C(=O)NC(C)(C)C(=O)NCCC(=O)N[C@@H](C)C(=O)NC(C)(C)C(=O)NC(C)(C)C(=O)NCCC(=O)NC(C)(C)C(=O)NC(C)(C)C(=O)NC(C)(C)C(=O)N[C@@H](C)C(=O)NCCC(=O)O (Lauroyl-[Aib]P[Aib][Aib]P[Aib][Aib]P[Aib][Aib][βAla]A[Aib][Aib][βAla][Aib][Aib][Aib]A[βAla]-OH) [listing 1 of 2 here] | 9.5 | 11.1 | 2 |  |  |  |  |  |
| CCCCCCCCCCCC(=O)NC(C)(C)C(=O)N1CCC[C@H]1C(=O)NC(C)(C)C(=O)NC(C)(C)C(=O)N1CCC[C@H]1C(=O)NC(C)(C)C(=O)NC(C)(C)C(=O)N1CCC[C@H]1C(=O)NC(C)(C)C(=O)NC(C)(C)C(=O)NCCC(=O)N[C@@H](C)C(=O)NC(C)(C)C(=O)NC(C)(C)C(=O)NCCC(=O)NC(C)(C)C(=O)NC(C)(C)C(=O)NC(C)(C)C(=O)N[C@@H](C)C(=O)NCCC(=O)O (Lauroyl-[Aib]P[Aib][Aib]P[Aib][Aib]P[Aib][Aib][βAla]A[Aib][Aib][βAla][Aib][Aib][Aib]A[βAla]-OH) [listing 2 of 2 here] |  |  |  | 4 (≈ 2.14 µM) | 8 (≈ 4.28 µM) | 8 (≈ 4.28 µM) | 16 (≈ 8.56 µM) |  |
| CC[C@H](C)C[C@H](C)CCCCCCCCC(=O)N[C@H]1C[C@@H](O)[C@@H](NCCN)NC(=O)[C@@H]2[C@@H](O)CCN2C(=O)[C@H]([C@H](O)CCN)NC(=O)[C@H]([C@H](O)[C@@H](O)c2ccc(O)cc2)NC(=O)[C@@H]2C[C@@H](O)CN2C(=O)[C@H]([C@@H](C)O)NC1=O [CASPOFUNGIN] |  |  |  |  |  |  | 2 (≈ 1.83 µM) |  |
| NC[C@H]1O[C@H](O[C@H]2[C@H](O)[C@@H](O[C@H]3O[C@H](CO)[C@@H](O)[C@H](N)[C@H]3O)[C@H](N)C[C@@H]2N)[C@H](O)[C@@H](O)[C@@H]1O [KANAMYCIN] |  |  |  | 1 (≈ 2.06 µM) |  |  |  |  |
